The nature of test [1]: Inhibition of IL-1 induced p38 MAPK phosphorylation level in TAK1 deficient mouse MEF cells at 500 nM incubated for 1 hr followed by IL-1 stimulation by Western blot analysis relative to control. Format: functional.
Test [2] relates to MEF. Briefly: Inhibition of TGF-beta induced p38 MAPK phosphorylation level in wild type mouse MEF cells incubated for 1 hr followed by TGF-beta stimulation by Western blot analysis. The class given is functional, cell-based. The settings on record: dose <= 500.0 nM. In general terms: A western blot detects proteins with antibodies after separation by electrophoresis.
For test [3], the target named is Tyrosine-protein kinase ABL1 (Homo sapiens, UniProt P00519). Briefly: Inhibition of ABL ACT labeling site in human A-375 cells at 0.5 uM by KiNativ Profiling analysis relative to control. Format: cell-based. In outline:
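Intact A375 melanoma cells were treated with compound at 5 or 0.5 μM, then lysed. Lysate kinases were labeled with a lysine-reactive ATP or ADP-biotin probe (KiNativ). Inhibition is read as protection of each kinase labeling site from probe labeling.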

Test [4] addresses Casein kinase I isoform delta (Homo sapiens) (UniProt P48730). As to the kind of experiment: Inhibition of CK1delta Lys2 labeling site in human A-375 cells at 0.05 uM by KiNativ Profiling analysis relative to control. The class given is cell-based.
Test [5] deals with Calcium/calmodulin-dependent protein kinase type 1 (Homo sapiens) (UniProt Q14012). As to the kind of experiment: Inhibition of CaMK1a Lys1 labeling site in human A-375 cells at 0.05 uM by KiNativ Profiling analysis relative to control. Format: cell-based.
The target in test [6] is Tyrosine-protein kinase Yes (Homo sapiens) (UniProt P07947). As to the kind of experiment: Inhibition of YES ACT labeling site in human A-375 cells at 0.5 uM by KiNativ Profiling analysis relative to control. The class given is cell-based.
The target in test [7] is Serine/threonine-protein kinase WNK3 (Homo sapiens) (UniProt Q9BYP7). As to the kind of experiment: Inhibition of Wnk3 Lys2 labeling site in human A-375 cells at 0.05 uM by KiNativ Profiling analysis relative to control. Format: cell-based.
Test [8] has as its target T1, Aurora kinase A (Homo sapiens) (UniProt O14965).
T1 sequence (whole entry): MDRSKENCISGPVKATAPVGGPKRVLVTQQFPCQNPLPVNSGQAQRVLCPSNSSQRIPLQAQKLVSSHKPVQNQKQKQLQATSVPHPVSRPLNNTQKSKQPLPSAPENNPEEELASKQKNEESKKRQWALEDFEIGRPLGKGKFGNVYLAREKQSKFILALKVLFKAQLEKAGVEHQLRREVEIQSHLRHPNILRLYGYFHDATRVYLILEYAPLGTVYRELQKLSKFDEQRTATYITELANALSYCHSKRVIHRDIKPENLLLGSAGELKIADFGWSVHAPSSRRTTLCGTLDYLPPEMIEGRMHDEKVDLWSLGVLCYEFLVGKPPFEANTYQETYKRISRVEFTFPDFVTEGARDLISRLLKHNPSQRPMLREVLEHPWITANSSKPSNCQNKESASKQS
As to the kind of experiment: Inhibition of AurA ATP Loop labeling site in human A-375 cells at 5 uM by KiNativ Profiling analysis relative to control. The class given is cell-based. In outline: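 Live A375 melanoma cells were treated with compound at 5 or 0.5 μM, then lysed. The lysates were labeled with a lysine-reactive ATP or ADP-biotin probe. Kinase protection from probe labeling was measured by KiNativ.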

Test [9] concerns the target Serine/threonine-protein kinase SMG1 (Homo sapiens) (UniProt Q96Q15). Briefly: Inhibition of SMG1 ATP labeling site harbouring SYPYLFKGLEDLHLDER in human A-375 cells at 0.05 uM by KiNativ Profiling analysis relative to control. The class given is cell-based.
For test [10], the target named is Tyrosine-protein kinase JAK1 (Homo sapiens) (UniProt P23458). Briefly: Inhibition of JAK1 domain2 ACT labeling site in human A-375 cells at 5 uM by KiNativ Profiling analysis relative to control. Format: cell-based.
Test [11] has as its target MAP/microtubule affinity-regulating kinase 3 (Homo sapiens) (UniProt P27448). Briefly: Inhibition of MARK3 Lys1 labeling site in human A-375 cells at 5 uM by KiNativ Profiling analysis relative to control. The class given is cell-based.
Test [12] addresses Epidermal growth factor receptor (Homo sapiens) (UniProt P00533). Briefly: Inhibition of EGFR Lys1 labeling site in human A-375 cells at 0.5 uM by KiNativ Profiling analysis relative to control. Format: cell-based. In outline: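 Live A375 melanoma cells were treated with compound at 0.5 or 5 μM, then lysed. Lysates were labeled with a lysine-reactive ATP or ADP-biotin probe. The read-out was protection of each kinase probe-labeling site from labeling, relative to control.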

Test [13] concerns the target Serine/threonine-protein kinase WNK4 (Homo sapiens) (UniProt Q96J92). Briefly: Inhibition of Wnk4 Lys2 labeling site in human A-375 cells at 0.05 uM by KiNativ Profiling analysis relative to control. Format: cell-based.
The target in test [14] is T2, Serine/threonine-protein kinase greatwall (Homo sapiens) (UniProt Q96GX5).
T2 sequence (whole entry): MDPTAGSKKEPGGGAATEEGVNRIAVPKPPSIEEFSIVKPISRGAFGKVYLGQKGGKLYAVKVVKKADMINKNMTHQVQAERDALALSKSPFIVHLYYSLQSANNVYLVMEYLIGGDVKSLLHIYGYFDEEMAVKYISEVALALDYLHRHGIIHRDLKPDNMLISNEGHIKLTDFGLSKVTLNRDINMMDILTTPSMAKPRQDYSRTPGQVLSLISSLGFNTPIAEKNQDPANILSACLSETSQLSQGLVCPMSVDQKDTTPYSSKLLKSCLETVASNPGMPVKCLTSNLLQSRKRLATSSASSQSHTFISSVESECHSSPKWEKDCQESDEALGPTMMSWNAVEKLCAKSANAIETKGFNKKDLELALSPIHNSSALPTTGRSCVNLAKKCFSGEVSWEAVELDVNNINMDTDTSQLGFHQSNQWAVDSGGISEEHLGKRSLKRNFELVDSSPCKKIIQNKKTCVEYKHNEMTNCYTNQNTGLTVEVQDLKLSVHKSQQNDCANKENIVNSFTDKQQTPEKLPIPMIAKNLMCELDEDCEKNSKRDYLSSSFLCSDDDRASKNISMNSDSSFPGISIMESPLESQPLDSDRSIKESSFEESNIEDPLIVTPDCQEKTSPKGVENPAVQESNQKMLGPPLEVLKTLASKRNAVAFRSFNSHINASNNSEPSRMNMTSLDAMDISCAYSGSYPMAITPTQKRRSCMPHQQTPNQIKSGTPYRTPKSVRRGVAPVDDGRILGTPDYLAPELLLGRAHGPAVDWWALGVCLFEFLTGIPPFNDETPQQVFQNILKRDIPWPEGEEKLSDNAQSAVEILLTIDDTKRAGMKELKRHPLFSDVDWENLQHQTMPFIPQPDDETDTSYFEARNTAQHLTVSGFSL
As to the kind of experiment: Inhibition of MASTL ATP Loop labeling site in human A-375 cells at 0.05 uM by KiNativ Profiling analysis relative to control. Format: cell-based.

For test [15], the target named is Glycogen synthase kinase-3 alpha (Homo sapiens) (UniProt P49840). Briefly: Inhibition of GSK3A Lys2 labeling site in human A-375 cells at 5 uM by KiNativ Profiling analysis relative to control. Format: cell-based.
In test [16] the target is Serine/threonine-protein kinase 10 (Homo sapiens) (UniProt O94804). Briefly: Inhibition of LOK Lys1 labeling site harbouring ETGALAAAKVIETK in human A-375 cells at 0.5 uM by KiNativ Profiling analysis relative to control. The class given is cell-based.

Sequence of Glycogen synthase kinase-3 alpha (Homo sapiens) (P49840 2-483 limits assumed): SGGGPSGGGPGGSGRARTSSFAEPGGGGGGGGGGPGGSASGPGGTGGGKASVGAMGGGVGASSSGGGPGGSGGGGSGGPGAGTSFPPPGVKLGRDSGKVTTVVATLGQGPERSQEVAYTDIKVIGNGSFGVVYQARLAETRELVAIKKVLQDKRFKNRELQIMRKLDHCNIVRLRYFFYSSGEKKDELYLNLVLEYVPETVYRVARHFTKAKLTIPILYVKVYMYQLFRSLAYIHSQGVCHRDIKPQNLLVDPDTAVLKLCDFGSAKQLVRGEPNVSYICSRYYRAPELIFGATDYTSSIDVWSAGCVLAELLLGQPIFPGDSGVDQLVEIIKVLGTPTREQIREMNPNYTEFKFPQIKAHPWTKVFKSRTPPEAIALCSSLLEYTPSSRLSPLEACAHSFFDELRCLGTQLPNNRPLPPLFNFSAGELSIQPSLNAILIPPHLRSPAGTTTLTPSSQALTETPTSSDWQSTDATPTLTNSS
Sequence of Calcium/calmodulin-dependent protein kinase type 1 (Homo sapiens) (Q14012 whole entry, looked up): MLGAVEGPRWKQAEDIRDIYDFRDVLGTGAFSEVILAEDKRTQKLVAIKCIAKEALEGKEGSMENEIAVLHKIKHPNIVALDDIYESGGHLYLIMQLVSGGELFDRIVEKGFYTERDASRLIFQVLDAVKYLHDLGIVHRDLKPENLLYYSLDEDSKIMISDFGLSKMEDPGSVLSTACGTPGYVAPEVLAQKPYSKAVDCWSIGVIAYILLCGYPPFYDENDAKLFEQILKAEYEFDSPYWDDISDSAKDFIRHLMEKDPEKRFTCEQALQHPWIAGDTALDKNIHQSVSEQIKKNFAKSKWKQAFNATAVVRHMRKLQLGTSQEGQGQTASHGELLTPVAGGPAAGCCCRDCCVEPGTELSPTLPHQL
Sequence of Serine/threonine-protein kinase SMG1 (Homo sapiens) (Q96Q15 whole entry, the tested form may be a part): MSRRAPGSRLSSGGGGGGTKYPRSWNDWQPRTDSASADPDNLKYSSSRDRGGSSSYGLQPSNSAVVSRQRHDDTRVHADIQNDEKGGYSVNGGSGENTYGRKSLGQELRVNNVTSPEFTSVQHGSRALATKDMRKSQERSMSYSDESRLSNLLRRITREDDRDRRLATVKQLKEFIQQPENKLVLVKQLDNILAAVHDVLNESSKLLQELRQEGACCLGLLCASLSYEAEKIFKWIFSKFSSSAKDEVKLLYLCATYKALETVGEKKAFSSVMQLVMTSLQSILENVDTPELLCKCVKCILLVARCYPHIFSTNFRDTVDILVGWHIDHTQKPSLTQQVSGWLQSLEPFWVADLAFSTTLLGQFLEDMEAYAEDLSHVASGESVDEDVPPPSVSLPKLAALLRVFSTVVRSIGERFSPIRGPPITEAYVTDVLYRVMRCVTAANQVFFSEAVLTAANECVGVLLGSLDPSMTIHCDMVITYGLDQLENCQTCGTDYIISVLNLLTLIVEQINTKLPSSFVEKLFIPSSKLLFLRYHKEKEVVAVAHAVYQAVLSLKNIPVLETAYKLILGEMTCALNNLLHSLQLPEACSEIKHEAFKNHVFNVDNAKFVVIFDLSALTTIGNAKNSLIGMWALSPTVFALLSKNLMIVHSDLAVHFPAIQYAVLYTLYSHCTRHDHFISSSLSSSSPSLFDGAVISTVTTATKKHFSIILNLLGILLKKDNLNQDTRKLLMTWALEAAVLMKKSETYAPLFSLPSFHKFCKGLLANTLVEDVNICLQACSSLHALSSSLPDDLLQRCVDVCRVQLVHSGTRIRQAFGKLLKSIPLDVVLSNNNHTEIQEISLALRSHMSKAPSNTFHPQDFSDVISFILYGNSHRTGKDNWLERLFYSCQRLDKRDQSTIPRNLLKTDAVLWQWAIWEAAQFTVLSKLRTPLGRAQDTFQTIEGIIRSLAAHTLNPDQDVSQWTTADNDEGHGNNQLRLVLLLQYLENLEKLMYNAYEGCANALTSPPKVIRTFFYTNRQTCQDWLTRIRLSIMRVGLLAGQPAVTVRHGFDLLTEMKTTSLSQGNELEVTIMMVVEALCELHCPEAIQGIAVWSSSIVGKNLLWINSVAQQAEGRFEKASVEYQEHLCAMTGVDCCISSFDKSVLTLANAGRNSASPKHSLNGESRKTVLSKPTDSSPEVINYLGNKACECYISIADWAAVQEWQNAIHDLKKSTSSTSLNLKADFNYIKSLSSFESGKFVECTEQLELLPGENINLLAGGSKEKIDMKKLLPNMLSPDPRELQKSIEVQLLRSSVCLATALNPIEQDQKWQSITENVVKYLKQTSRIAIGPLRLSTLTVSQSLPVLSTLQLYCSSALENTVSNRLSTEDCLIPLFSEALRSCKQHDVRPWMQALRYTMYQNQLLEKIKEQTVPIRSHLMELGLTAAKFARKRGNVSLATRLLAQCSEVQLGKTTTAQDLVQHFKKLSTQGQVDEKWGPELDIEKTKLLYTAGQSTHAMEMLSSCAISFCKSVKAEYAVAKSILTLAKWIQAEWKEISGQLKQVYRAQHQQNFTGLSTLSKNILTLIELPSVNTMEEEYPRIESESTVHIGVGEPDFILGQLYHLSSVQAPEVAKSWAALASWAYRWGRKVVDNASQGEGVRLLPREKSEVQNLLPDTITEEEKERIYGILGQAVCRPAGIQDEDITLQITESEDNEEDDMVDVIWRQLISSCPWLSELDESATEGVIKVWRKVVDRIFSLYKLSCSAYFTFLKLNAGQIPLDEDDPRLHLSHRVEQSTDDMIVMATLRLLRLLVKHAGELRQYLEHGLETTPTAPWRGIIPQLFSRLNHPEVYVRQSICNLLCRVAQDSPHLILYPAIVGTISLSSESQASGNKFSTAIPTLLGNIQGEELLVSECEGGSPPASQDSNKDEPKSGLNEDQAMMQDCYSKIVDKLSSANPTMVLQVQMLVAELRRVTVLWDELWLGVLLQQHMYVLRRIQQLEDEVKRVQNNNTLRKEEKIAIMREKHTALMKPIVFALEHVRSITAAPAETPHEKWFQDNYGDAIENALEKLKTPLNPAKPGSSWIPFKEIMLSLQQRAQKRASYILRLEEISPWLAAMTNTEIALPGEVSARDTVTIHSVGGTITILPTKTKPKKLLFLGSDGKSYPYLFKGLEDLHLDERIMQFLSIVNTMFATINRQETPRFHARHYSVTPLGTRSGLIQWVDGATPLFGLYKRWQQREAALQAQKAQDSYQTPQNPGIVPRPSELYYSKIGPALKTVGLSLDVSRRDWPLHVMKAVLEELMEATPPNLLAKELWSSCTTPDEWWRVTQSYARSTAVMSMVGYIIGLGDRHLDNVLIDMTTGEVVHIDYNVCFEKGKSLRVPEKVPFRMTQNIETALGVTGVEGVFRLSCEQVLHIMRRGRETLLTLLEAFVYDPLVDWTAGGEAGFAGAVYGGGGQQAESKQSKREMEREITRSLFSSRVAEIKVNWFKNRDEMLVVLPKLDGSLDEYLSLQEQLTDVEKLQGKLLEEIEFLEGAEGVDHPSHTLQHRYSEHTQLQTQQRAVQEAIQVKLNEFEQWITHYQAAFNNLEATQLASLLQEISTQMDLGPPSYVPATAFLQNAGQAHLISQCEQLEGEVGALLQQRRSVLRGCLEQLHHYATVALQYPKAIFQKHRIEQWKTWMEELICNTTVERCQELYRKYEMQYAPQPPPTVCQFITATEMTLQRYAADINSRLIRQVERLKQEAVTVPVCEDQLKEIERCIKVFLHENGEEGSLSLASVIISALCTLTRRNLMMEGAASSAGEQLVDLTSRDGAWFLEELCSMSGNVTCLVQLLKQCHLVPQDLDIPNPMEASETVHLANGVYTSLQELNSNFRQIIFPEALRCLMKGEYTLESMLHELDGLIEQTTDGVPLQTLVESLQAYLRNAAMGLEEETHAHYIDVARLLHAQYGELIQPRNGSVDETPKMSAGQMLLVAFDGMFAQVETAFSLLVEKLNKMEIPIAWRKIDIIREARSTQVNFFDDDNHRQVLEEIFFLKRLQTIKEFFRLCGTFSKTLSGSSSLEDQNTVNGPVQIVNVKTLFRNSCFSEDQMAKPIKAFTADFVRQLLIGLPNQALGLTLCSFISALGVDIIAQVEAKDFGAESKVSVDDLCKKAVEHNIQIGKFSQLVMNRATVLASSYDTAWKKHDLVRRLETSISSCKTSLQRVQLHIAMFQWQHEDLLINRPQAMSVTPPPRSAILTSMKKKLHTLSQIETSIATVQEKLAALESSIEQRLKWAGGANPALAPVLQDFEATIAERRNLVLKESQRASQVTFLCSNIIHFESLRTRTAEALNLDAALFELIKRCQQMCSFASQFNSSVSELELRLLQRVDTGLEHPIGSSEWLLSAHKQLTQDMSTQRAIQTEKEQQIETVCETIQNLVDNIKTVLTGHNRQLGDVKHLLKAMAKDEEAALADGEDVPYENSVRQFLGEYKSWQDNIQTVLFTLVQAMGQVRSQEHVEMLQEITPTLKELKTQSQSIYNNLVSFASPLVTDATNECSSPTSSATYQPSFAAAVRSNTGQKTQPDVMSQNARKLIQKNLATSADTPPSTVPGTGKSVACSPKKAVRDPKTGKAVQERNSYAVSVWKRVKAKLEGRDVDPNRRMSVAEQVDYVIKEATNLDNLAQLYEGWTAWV
Sequence of Casein kinase I isoform delta (Homo sapiens) (P48730 whole entry, looked up, canonical isoform): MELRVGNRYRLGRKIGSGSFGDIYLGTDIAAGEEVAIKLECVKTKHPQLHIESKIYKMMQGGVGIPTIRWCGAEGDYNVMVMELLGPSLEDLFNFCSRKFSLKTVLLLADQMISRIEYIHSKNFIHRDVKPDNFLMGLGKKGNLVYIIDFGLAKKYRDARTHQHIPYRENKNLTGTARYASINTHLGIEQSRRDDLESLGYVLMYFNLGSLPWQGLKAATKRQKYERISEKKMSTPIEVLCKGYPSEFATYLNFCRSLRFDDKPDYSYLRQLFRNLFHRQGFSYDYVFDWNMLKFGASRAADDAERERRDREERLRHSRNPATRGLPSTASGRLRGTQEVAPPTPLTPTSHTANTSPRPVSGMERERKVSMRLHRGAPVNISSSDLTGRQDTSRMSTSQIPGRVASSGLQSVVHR

In general, inhibition refers to the drop in the measured response relative to a control, in per cent. As to `CNc1cc(Oc2cc(C(=O)Nc3cc(N4CCN(C)CC4)cc(C(F)(F)F)c3)ccc2C)ncn1`, the inhibition at 0.5 µM in [1] was found to be 100%. Further, the inhibition result in test [2] is “Dose-Dependent Effect”.

On to `CCN1CCN(Cc2ccc(NC(=O)c3ccc(C)c(/C=C/c4cnc5[nH]ccc5c4OC)c3)cc2C(F)(F)F)CC1`, for which the inhibition is over 98% in test [3]; -9.6% in test [4]; 21.5% in [5]; 72.6% in test [6]; 7.1% in test [7]; 48.5% in test [8]. For the same compound, the inhibition was 31.7% in [9]; 69.2% in test [10]; 13.3% in test [11]; 0.4% in [12]; -9.1% in test [13]; -6.2% in test [14]. Besides, the inhibition stood at 31.7% in test [15] and 60.7% in [16].

With `CNc1cc(Oc2cc(C(=O)Nc3cc(-n4cnc(C)c4)cc(C(F)(F)F)c3)ccc2C)ncn1`, the inhibition at 0.5 µM in [1] was 100%. In addition, the inhibition result in [2] was “Dose-Dependent Effect”.

Regarding `CCN1CCN(Cc2ccc(NC(=O)c3ccc(C)c(Oc4ccnc5[nH]ccc45)c3)cc2C(F)(F)F)CC1`, the inhibition in test [3] is over 98%; in test [4], -0.7%; in test [5], 34.9%; in test [6], 36.5%; in [7], -3.5%; in test [8] it was 31.4%. Moreover, the inhibition in test [9] was 15.6%; in test [10], 95.4%; in test [11], 4.9%; in test [12] it was -8.8%; in test [13], 0.1%; in test [14], 2%. Moreover, the inhibition is 33.7% in [15] and 71.7% in test [16].

The values above are taken from ChEMBL document CHEMBL5696442, “Discovery of type II inhibitors of TGFβ-activated kinase 1 (TAK1) and mitogen-activated protein kinase kinase kinase kinase 2 (MAP4K2)” (J Med Chem, 2015).
